# Tests used:
# [1] = human serum; cited from earlier work
# blood–brain barrier = details: cited from earlier work; for Direction and saturability of BBB transport: mouse brain, brain-to-blood and blood-to-brain
# [2] = system: blood–brain barrier of WT and Ghsr null mice; assay: Multiple-time regression analysis of blood-to-brain influx; format: in vivo, mouse; details: for Vi, initial volume of distribution in brain (vascular binding): WT mice, whole brain, y-intercept of B/S ratio vs exposure time, mean ± SEM
# Outline: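 Male and female mice (3–6 months) were anaesthetised with 0.15 mL 40% urethane i.p. They received 1 × 10^6 cpm (~20 ng) 125I-labelled peptide plus 5 × 10^5 cpm 99mTc-albumin via jugular vein, in 0.2 mL 1% BSA/lactated Ringer's. Carotid blood was taken at 1–10 min, and serum and brain were gamma-counted. Brain/serum ratios (μL/g) were plotted against exposure time (Patlak): the slope gave Ki and the intercept gave Vi.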
# [3] = system: brain endothelial cell (capillary vs parenchyma); assay: Capillary depletion: complete transfer across the brain endothelial cell; format: in vivo, mouse; details: 10 min after IV injection, n = 3
# Outline: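 Urethane-anaesthetised male and female mice (3–6 months) received a 0.2 mL IV injection of 1 × 10^6 cpm 125I-labelled test peptide plus 5 × 10^5 cpm 99mTc-albumin in 1% BSA/lactated Ringer's. Brain was homogenised and spun at 5400 g for 15 min at 4 °C. The capillary pellet was separated from the parenchymal supernatant, and the parenchyma was vascular-corrected using 99mTc-albumin. Ratios were (cpm/g tissue)/(cpm/μL serum).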
Capillary/serum ratio [3],"Transport rate relative to the other three ghrelin forms ([2]; BBB transport rate in mice, hDAG vs mDAG, hAG, mAG)",Substance,Half-life [1],Degradation of AG into DAG (blood–brain barrier; same time frame (10 min)),Direction and saturability of BBB transport (blood–brain barrier),"Vi, initial volume of distribution in brain (vascular binding) [2]"
–,–,acyl ghrelin [AG],~10 min,not degraded into DAG,–,–
–,–,human AG [hAG],–,–,bidirectional and saturable manner,1.192 ± 0.57 µL/g
1.0 ± 0.30 µL/g,approximately three times faster,human DAG [hDAG],–,–,–,1.775 ± 0.81 µL/g
–,–,mouse AG [mAG],–,–,bidirectional and saturable manner,2.847 ± 0.57 µL/g
–,–,mouse DAG [mDAG],–,–,unidirectionally and in an unsaturable manner,2.265 ± 0.75 µL/g
